# Source: PubChem (Sanford-Burnham Center for Chemical Genomics)
# This is a sample that favours compounds with a hit; in the whole collection about 3.1% have one here.
# UBC13 inh = inhibitors of human UBC13 polyubiquitin chain formation; P61088; inhibition, % at 20 µM; 0.47% of 330,000 active; TR-FRET; AID 485273; in the data active = inhibition above about 45%, passing the limit was not always enough
# Target sequence (P61088 whole entry, looked up): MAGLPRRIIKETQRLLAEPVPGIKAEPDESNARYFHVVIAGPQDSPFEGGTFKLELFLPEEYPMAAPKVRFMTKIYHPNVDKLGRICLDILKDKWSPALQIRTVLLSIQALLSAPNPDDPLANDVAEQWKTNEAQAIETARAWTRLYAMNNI
# Apaf-1 inh = blocks human Apaf-1 apoptosome activity; AID 489030; 0.71% of 330,000 active; O14727; reconstituted apoptosome caspase-3 activity, DEVD-Rh110 fluorescence; inhibition, % at 20 µM; active = inhibition of at least 40% at 20 µM;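 note: plate controls were DMSO wells for no effect and DEVD-CHO caspase inhibitor wells for full effect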
#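 Material: reconstituted apoptosome with Apaf-1, cytochrome c, caspase-9, procaspase-3, dATP / Buffer or medium: pH 7.5 Hepes buffer with CHAPS, BSA, DTT / Also added: cytochrome c with DEVD-Rh110 / Schedule: compound with Apaf-1, dATP, procaspase-3 30 min, then 50 min reaction, room temperature / Technique: rhodamine 110 fluorescence at Ex 480/Em 540 nm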
# SENP8 block-1 = inhibitors of human SENP8 protease; Q96LD8; recombinant SENP8, Nedd8 substrate fluorescence; inhibition, % at 20 µM; 0.64% of 360,000 active; AID 602440; in the data active = inhibition mostly above about 40%, no sharp cut-off; inactive = mostly below about 27%
# Target sequence (Q96LD8 whole entry, looked up): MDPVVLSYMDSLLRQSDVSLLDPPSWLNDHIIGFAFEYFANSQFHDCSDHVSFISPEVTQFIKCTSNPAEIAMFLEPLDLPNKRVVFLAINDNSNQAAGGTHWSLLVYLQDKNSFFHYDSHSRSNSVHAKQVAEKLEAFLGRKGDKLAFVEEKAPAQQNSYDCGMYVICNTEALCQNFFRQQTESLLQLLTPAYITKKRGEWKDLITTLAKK
# SENP6 block = SENP6 protease inhibition | Q9GZR1 | Recombinant SENP6 catalytic domain, aminoluciferin luminescence | inhibition, % at 10 µM | 1.8% of 330,000 active | AID 2599;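 active = inhibition above about 50% at the single tested dose, limit read from the data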;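 note: plate controls were DMSO wells with enzyme for no effect and DMSO wells lacking enzyme for full effect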
# SENP8 block-2 = blocks the human protease SENP8 | Q96LD8 | purified SENP8, Z-RLRGG-aminoluciferin cleavage, luminescence | inhibition, % at 10 µM | 1.2% of 330,000 active; in the data active = inhibition above about 50%
# SENP7 block = SENP7 protease inhibition. AID 434973. recombinant SENP7, Z-RLRGG-aminoluciferin luminescence, 40 min. 1.5% of 330,000 active. inhibition, % at 5 µM;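 active = inhibition above about 50% at the single test dose, limit read from the data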;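 note: plate controls were DMSO with enzyme for no effect and no enzyme buffer wells for full effect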
# The depositor's hits bear a star; u = inconclusive; x = no result shown.
SMILES,UBC13 inh,Apaf-1 inh,SENP8 block-1,SENP6 block,SENP8 block-2,SENP7 block
Cc1ccccc1CSCC(=O)N/N=C/c1cccs1,-0.2,6.7,42.7*,3.1,-0.8,2.8
COc1cccc(C(=O)Nc2cc3c(cc2Cl)OCCCO3)c1,-4.9,2.3,6.2,51.5*,34.3,40.0
c1cncc(Nc2nc(-c3cccnc3)cs2)c1,-3.9,-2.0,17.9,7.1,-4.9,8.2
CCc1nc2ccc(C(=O)NC3CCN(Cc4ccccc4)CC3)cn2c1N(C)Cc1ccc(N(C)C)cc1,x,x,10.8,x,x,x
N#CC(C#N)=NNc1ccc(S(=O)(=O)N2CCCCC2)cc1,-10.0,1.4,47.1*,16.8,3.0,-0.7
O=C(Nc1ccc(Cl)c(Cl)c1)N[C@@H]1CC[C@@H](CCn2cc(C3CCCCC3)nn2)O[C@@H]1CO,x,x,14.9,x,x,x
CCCCNC(=O)C1C(c2ccc(C(F)(F)F)cc2)=Nc2ccccc2N1C(=O)C1CCN(C(C)=O)CC1 (stereo not drawn),x,x,-214.4,x,x,x
O=C(O)c1ccccc1NS(=O)(=O)c1ccc(N/N=C/c2cccc(O)c2O)c([N+](=O)[O-])c1,x,x,39.4*,x,x,x
CCOC(=O)C1=CC[C@@H](c2ccccc2)N(S(=O)(=O)c2ccc(C)cc2)[C@H]1C=C(C)C,x,x,3.9,x,x,x
c1ccc2c(c1)CCN(c1nc3cc4c(cc3s1)OCO4)C2,-8.5,20.9,-82.4,88.4*,94.3*,96.2*
Cc1cc(/C=C2\SC(=S)N(C)C2=O)c(C)n1-c1ccccc1O,-54.3,-2.6,-0.7,87.4*,69.8*,76.6*
COc1ccc(-c2nc3ccc(Cl)cn3c2CC(C)(C)C)cc1OC,x,x,3.5,x,x,x
CC(C)=CC(=O)Nc1ccccc1C(N)=O,4.5,-1.0,2.4,-30.9,-3.1,1.5
O=C(N=Nc1ccc(NOC(=O)c2ccccc2Br)cc1)c1ccccc1O,-106.2,5.0,x,91.4*,86.4*,63.0*
O=C(c1ccccc1)N1CCC(CC2CC(c3cccc(Br)c3)=NO2)(C(=O)NCC2CCCCC2)CC1 (stereo not drawn),2.0,21.5,50.4*,-18.7,-11.1,-10.1
COc1ccc(-n2nc(C(=O)NCC(=O)NC3CCCCC3)c3ccccc3c2=O)c(OC)c1,4.1,8.9,-37.2,8.5,-0.7,4.6
CC(C)c1ccc(NC(=S)Nc2cccc3ccccc23)cc1,u,84.0*,-396.0,42.5,33.4,7.6
COc1ccc2ccccc2c1C1CC(=O)N2CN(C)CSC2=C1C#N (stereo not drawn),-20.6,71.2*,42.2*,14.1,3.9,-1.5
Cc1cccc(NC(=O)CCS(=O)(=O)c2ccc3nc(C)sc3c2)c1,x,x,9.6,x,x,x
Cc1ccccc1NC(=O)CSc1nnc(-c2ccco2)c(-c2ccco2)n1,-6.0,32.3,41.9*,6.8,8.3,5.1
CN1C[C@@H]2[C@@H]3C(=O)N(Cc4ccccc4)C(=O)[C@@H]3[C@](Cc3ccccc3)(C1=O)N2C(=O)c1ccc(Cl)cc1,x,x,-32.2,x,x,x
CC(=O)NC(c1ccc(C)cc1)c1cc([N+](=O)[O-])c2cccnc2c1O (stereo not drawn),-37.5,14.5,41.9*,16.9,6.1,7.8
Cc1nc2sccn2c(=O)c1CCN1CCC(=C(c2ccccc2)c2ccc(F)cc2)CC1,29.0,41.8*,x,11.3,0.7,5.9
Cc1ccc(OC(=O)c2cccc([N+](=O)[O-])c2)c(-n2nc3ccccc3n2)c1,-3.4,6.8,15.8,93.0*,86.7*,90.0*
O=S1(=O)CC(N2CCCC2)CN1Cc1cn(Cc2cccc(C(F)(F)F)c2)nn1 (stereo not drawn),x,x,16.0,x,x,x
SMILES,UBC13 inh,Apaf-1 inh,SENP8 block-1,SENP6 block,SENP8 block-2,SENP7 block
COc1cccc2[nH]c(C(=O)NN)c(N)c12,-6.1,-0.6,-212.3,-22.3,1.9,1.2
Cc1ccc(NC(=S)N=Nc2c(O)n(C)c3ccc(S(=O)(=O)N4CCOCC4)cc23)cc1,x,x,29.8*,x,x,x
COC(=O)c1cc(C(=O)c2ccc(C(C)(C)C)cc2)c[nH]1,4.8,21.0,10.1,1.6,-2.3,1.4
O=C1NN(c2ccccc2)C(=O)C1=Cc1ccccc1O,x,x,-8.5,x,x,x
Cc1ccccc1C(=O)Nc1sc2c(c1C(=O)O)CCC2,-3.7,11.0,-56.2,70.2*,56.7*,-8.0
CCN(CC)CCNc1c(C)cc(CO)c(Cl)c1C,x,x,14.2,x,x,x
CCCCn1c(NC(=O)c2ccc(F)cc2)c(C#N)c2nc3ccccc3nc21,-19.0,94.8*,x,92.2*,95.2*,18.9
C=C(C)C1CC=C(C)/C(=N\NC(=O)CNc2cccc3ccccc23)C1 (stereo not drawn),-43.0,4.5,-369.1,59.7*,42.5,12.2
COc1ccccc1N(C)S(=O)(=O)c1ccc(C(=O)N(C)Cc2cccc(F)c2)cc1,x,x,2.8,x,x,x
Cc1c(C#N)c(O)[nH]c(=O)c1N=Nc1ccc(Br)cc1C(=O)O,x,x,45.5*,x,x,x
CSCCNC(=O)C1(C)CCN1C(=O)c1ccc(C(C)(C)C)cc1 (stereo not drawn),x,x,-1.5,x,x,x
O=C(NCc1nnnn1-c1ccc(F)cc1)C(=O)c1c[nH]c2ccccc12,x,x,12.9,x,x,x
N#CC1(NC(=O)COC(=O)c2cc(O)c3ccccc3c2O)CCCCC1,-16.7,72.7*,-418.8,26.8,31.9,0.3
CC(C)Nc1nc(NCCOc2ccccc2)c2sccc2n1,x,x,-58.9,x,x,x
CCOC(=O)c1cccc(NC(=O)Cn2c(CC(=O)N3CCCC3)nc3ccccc32)c1,-4.9,10.9,x,76.4*,0.6,3.2
COc1ccc(C(=O)/C=C/c2ccc(N3CCCCC3)c([N+](=O)[O-])c2)c(OC)c1,x,x,41.0*,x,x,x
Cc1ccc(Nc2ccc([N+](=O)[O-])ccc2=O)cc1,-62.2,-7.2,42.8*,21.2,5.6,7.0
C/C=C/c1cnc2c(c1)C(=O)N([C@H](C)CO)C[C@H](C)[C@@H](CN(C)C(=O)CN1CCOCC1)O2,x,x,11.8,x,x,x
